Measurements: ChEMBL document CHEMBL1129987, “Structure-based design of nonpeptidic HIV protease inhibitors: the sulfonamide-substituted cyclooctylpyramones” (J Med Chem, 1997)

Key:
[1] = Total plasma clearance value was obtained after intravenous administration of 2.5 mg/kg of drug in male Dawley rats; format: ADME, organism-based; set-up: dose 2.5 mg/kg, route intravenous; details: Sprague-Dawley, rat
[2] = Maximum concentration was measured after peroral administration of 5.0 mg/kg of drug in male Dawley rats; format: ADME, organism-based; set-up: dose 5 mg/kg, route oral; details: Sprague-Dawley, rat, in vivo, po
[3] = Maximum time taken by the drug to reach peak concentration after peroral administration of 5.0 mg/kg of drug in male Dawley rats; format: ADME, organism-based; set-up: dose 5 mg/kg, route oral; details: Sprague-Dawley, rat, in vivo, po
[4] = Oral bioavailability in rat (Sprague-Dawley) (male) (dose 5 mg/kg); format: ADME, organism-based; details: in vivo
[5] = Apparent volume of distribution was obtained after intravenous administration of 2.5 mg/kg of drug in male Dawley rats; format: ADME, organism-based; set-up: dose 2.5 mg/kg, route intravenous; details: Sprague-Dawley, rat, in vivo, read-out: Vss
[6] = system: Human immunodeficiency virus 1; experiment: Antiviral activity in HIV-1 infected H9 cells; format: functional; details: Human immunodeficiency virus 1, H9; read-out: ED50 (the source's name)
Outline: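 H9 cells infected with HIV-1 IIIB at MOI about 0.005, spun down (200g, 10 min), resuspended at 8 × 10^5 cells/mL in RPMI Complete and mixed with compound; final DMSO 0.1%, triplicate per concentration. After 5 days at 37 °C in 5% CO2, supernatant p24 antigen was measured by ELISA. ED50 is the drug amount that reduces p24 by 50% versus DMSO drug-free controls.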

[7] = molecular target: Human immunodeficiency virus type 1 protease (Human immunodeficiency virus 1, UniProt Q72874); experiment: Binding affinity against HIV-1 protease
[8] = Half-life was measured after intravenous administration of 2.5 mg/kg of drug in male Dawley rats; format: ADME, organism-based; set-up: dose 2.5 mg/kg, route intravenous; details: Sprague-Dawley, rat, in vivo
[9] = Median cell culture toxic dose was evaluated against H9 cell line; format: ADME, cell-based; details: human, H9 cells; read-out: CCTD50
[10] = molecular target: Human immunodeficiency virus type 1 protease (Human immunodeficiency virus 1) (UniProt Q72874); experiment: Percentage inhibition against HIV-1 protease at 1.1 uM concentration of drug
[11] = molecular target: Human immunodeficiency virus type 1 protease (Human immunodeficiency virus 1) (UniProt Q72874); experiment: Percentage inhibition against HIV-1 protease at 3 uM concentration of drug
[12] = molecular target: Human immunodeficiency virus type 1 protease (Human immunodeficiency virus 1) (UniProt Q72874); experiment: Percentage inhibition against HIV-1 protease at 1 uM concentration of drug
[13] = Total plasma clearance value was obtained after intravenous administration of 5.1 mg/kg of drug in male Dawley rats; format: ADME, organism-based; set-up: dose 5.1 mg/kg, route intravenous; details: Sprague-Dawley, rat
[14] = Apparent volume of distribution was obtained after intravenous administration of 5.1 mg/kg of drug in male Dawley rats; format: ADME, organism-based; set-up: dose 5.1 mg/kg, route intravenous; details: Sprague-Dawley, rat, in vivo, read-out: Vss
[15] = Half-life was measured after intravenous administration of 5.1 mg/kg of drug in male Dawley rats; format: ADME, organism-based; set-up: dose 5.1 mg/kg, route intravenous; details: Sprague-Dawley, rat, in vivo
[16] = molecular target: Human immunodeficiency virus type 1 protease (Human immunodeficiency virus 1) (UniProt Q72874); experiment: Percentage inhibition against HIV-1 protease at 10 uM concentration of drug
[17] = Total plasma clearance value was obtained after intravenous administration of […] mg/kg of drug in male Dawley rats; format: ADME, organism-based; details: male, Sprague-Dawley, rat, plasma, 2.8 mg/kg
[18] = Maximum concentration was measured after peroral administration of 5.1 mg/kg of drug in male Dawley rats; format: ADME, organism-based; set-up: dose 5.1 mg/kg, route oral; details: Sprague-Dawley, rat, in vivo, po
[19] = Maximum time taken by the drug to reach peak concentration after peroral administration of 5.1 mg/kg of drug in male Dawley rats; format: ADME, organism-based; set-up: dose 5.1 mg/kg, route oral; details: Sprague-Dawley, rat, in vivo, po
[20] = Oral bioavailability in rat (Sprague-Dawley) (male) (dose 5.1 mg/kg p.o.); format: ADME, organism-based; details: in vivo
[21] = Apparent volume of distribution was obtained after intravenous administration of 2.8 mg/kg of drug in male Dawley rats; format: ADME, organism-based; set-up: dose 2.8 mg/kg, route intravenous; details: male, Sprague-Dawley, rat, in vivo, read-out: Vss
[22] = Half-life was measured after intravenous administration of […] mg/kg of drug in male Dawley rats; format: ADME, organism-based; details: male, Sprague-Dawley, rat, in vivo, 2.8 mg/kg

Row | EC50 [6] [nM] | Ki [7] [nM] | Compound | CC50 [9] [nM] | further results
1 | 1200 | – | N#Cc1ccc(S(=O)(=O)Nc2cccc([C@@H](c3c(O)oc4c(c3=O)CCCCCC4)C3CC3)c2)cc1 | > 30000 | clearance [13]: 0.817 mL/min/kg; Cmax [2]: 19 µM; Tmax [3]: 0.5 h; bioavailability [4]: 42%; Vd [14]: 0.12 L/kg; half-life [15]: 6.2 h
2 | > 3000 | 0.6 | N#Cc1cccc(S(=O)(=O)Nc2cccc(C(c3c(O)oc4c(c3=O)CCCCCC4)C3CC3)c2)c1 (stereo not given) | > 30000 | –
3 | 4200 | 4.1 | O=c1c2c(oc(O)c1C(c1cccc(NS(=O)(=O)c3ccc(F)cc3F)c1)C1CC1)CCCCCC2 (stereo not given) | > 30000 | –
4 | 6400 | 6.2 | O=c1c2c(oc(O)c1C(c1cccc(NS(=O)(=O)c3ccc(C(F)(F)F)cc3)c1)C1CC1)CCCCCC2 (stereo not given) | > 30000 | –
5 | > 10000 | 6.3 | O=c1c2c(oc(O)c1C(c1cccc(NS(=O)(=O)c3cccs3)c1)C1CC1)CCCCCC2 (stereo not given) | > 30000 | –
6 | 5900 | 11 | O=c1c2c(oc(O)c1C(c1cccc(NS(=O)(=O)c3ccccc3F)c1)C1CC1)CCCCCC2 (stereo not given) | > 30000 | –
7 | 3400 | 4.1 | O=c1c2c(oc(O)c1C(c1cccc(NS(=O)(=O)c3ccc4ccccc4c3)c1)C1CC1)CCCCCC2 (stereo not given) | > 30000 | –
8 | 800 | 1.4 | O=c1c2c(oc(O)c1[C@H](c1cccc(NS(=O)(=O)c3ccc(F)cc3)c1)C1CC1)CCCCCC2 | > 30000 | clearance [17]: 1.92 mL/min/kg; Cmax [18]: 10 µM; Tmax [19]: 0.25 h; bioavailability [20]: 58%; Vd [21]: 0.13 L/kg; half-life [22]: 2.2 h
9 | 3800 | 3 | O=c1c2c(oc(O)c1C(c1cccc(NS(=O)(=O)c3cccc(C(F)(F)F)c3)c1)C1CC1)CCCCCC2 (stereo not given) | > 30000 | –
10 | 3200 | 2.7 | O=c1c2c(oc(O)c1C(c1cccc(NS(=O)(=O)c3cccc(Cl)c3)c1)C1CC1)CCCCCC2 (stereo not given) | > 30000 | –
11 | 4600 | 2.2 | O=c1c2c(oc(O)c1C(c1cccc(NS(=O)(=O)c3ccccn3)c1)C1CC1)CCCCCC2 (stereo not given) | > 30000 | –
12 | 3000 | 2.6 | O=c1c2c(oc(O)c1C(c1cccc(NS(=O)(=O)c3cccc(Br)c3)c1)C1CC1)CCCCCC2 (stereo not given) | > 30000 | –
13 | 4200 | 4.7 | O=c1c2c(oc(O)c1C(c1cccc(NS(=O)(=O)c3cccc([N+](=O)[O-])c3)c1)C1CC1)CCCCCC2 (stereo not given) | > 30000 | –

More lines, now with the values behind:

Row | Compound | EC50 [6] [nM] | Ki [7] [nM] | CC50 [9] [nM] | further results
14 | O=c1c2c(oc(O)c1[C@H](c1cccc(NS(=O)(=O)c3cccc4cccnc34)c1)C1CC1)CCCCCC2 | 1300 | 0.4 | > 30000 | clearance [1]: 2.83 mL/min/kg; Cmax [2]: 6.2 µM; Tmax [3]: 0.25 h; bioavailability [4]: 34%; Vd [5]: 0.15 L/kg; half-life [8]: 1.8 h
15 | O=c1c2c(oc(O)c1C(c1cccc(N(CCc3ccccc3)S(=O)(=O)c3ccccc3)c1)C1CC1)CCCCCC2 (stereo not given) | – | – | – | inhibition [10]: < 10%; inhibition [11]: < 10%
16 | CC(C)N(c1cccc(C(c2c(O)c3c(oc2=O)CCCCCC3)C2CC2)c1)S(=O)(=O)c1ccccc1 (stereo not given) | – | – | – | inhibition [10]: < 10%
17 | Cn1cnc(S(=O)(=O)Nc2cccc([C@@H](c3c(O)c4c(oc3=O)CCCCCC4)C3CC3)c2)c1 | 2100 | 0.045 | > 30000 | clearance [1]: 4.67 mL/min/kg; Cmax [2]: 0.64 µM; Tmax [3]: 0.25 h; bioavailability [4]: 15%; Vd [5]: 0.2 L/kg; half-life [8]: 2.4 h
18 | O=c1c2c(oc(O)c1C(c1cccc(N(S(=O)(=O)c3ccccc3)S(=O)(=O)c3ccccc3)c1)C1CC1)CCCCCC2 (stereo not given) | – | – | – | inhibition [12]: 10%
19 | O=c1c2c(oc(O)c1C(c1cccc(N(CC3CC3)S(=O)(=O)c3ccccc3)c1)C1CC1)CCCCCC2 (stereo not given) | – | – | – | inhibition [10]: < 10%
20 | [N-]=[N+]=Nc1ccc(S(=O)(=O)Nc2cccc(C(c3c(O)oc4c(c3=O)CCCCCC4)C3CC3)c2)cc1 (stereo not given) | 1700 | 2.6 | > 30000 | –
21 | CCCC(c1cccc(NS(=O)(=O)c2ccc(C#N)cc2)c1)c1c(O)c2c(oc1=O)CCCCCC2 (stereo not given) | 3900 | 1.4 | > 30000 | –
22 | CC(C)CC(c1cccc(NS(=O)(=O)c2cccc3cccnc23)c1)c1c(O)c2c(oc1=O)CCCCCC2 (stereo not given) | > 10000 | 3.3 | > 30000 | –
23 | Cn1cnc(S(=O)(=O)Nc2cccc(C(c3c(O)c4c(oc3=O)CCCCCC4)C3CC3)c2)c1 (stereo not given) | 2700 | 1.6 | > 100000 | –
24 | O=c1c2c(oc(O)c1C(c1cccc(NS(=O)(=O)c3ccc4ccccc4n3)c1)C1CC1)CCCCCC2 (stereo not given) | 5400 | 0.4 | > 30000 | –
25 | Cc1ccc(S(=O)(=O)Nc2cccc(C(c3c(O)c4c(oc3=O)CCCCCC4)C3CC3)c2)cc1 (stereo not given) | 3600 | 3.3 | > 30000 | –
26 | CCCCC(c1cccc(NS(=O)(=O)c2ccc(C#N)cc2)c1)c1c(O)c2c(oc1=O)CCCCCC2 (stereo not given) | 7600 | 2.1 | > 30000 | –
27 | CC(C)C(c1cccc(NS(=O)(=O)c2cn(C)cn2)c1)c1c(O)c2c(oc1=O)CCCCCC2 (stereo not given) | 2500 | 0.5 | > 30000 | –
28 | CCCC(c1cccc(NS(=O)(=O)c2cn(C)cn2)c1)c1c(O)c2c(oc1=O)CCCCCC2 (stereo not given) | 2500 | 0.1 | > 30000 | –
29 | COc1ccc(S(=O)(=O)Nc2cccc(C(c3c(O)c4c(oc3=O)CCCCCC4)C3CC3)c2)cc1 (stereo not given) | 4500 | 3.9 | > 30000 | –
30 | O=c1c2c(oc(O)c1C(c1cccc(N(Cc3ccccc3)S(=O)(=O)c3ccccc3)c1)C1CC1)CCCCCC2 (stereo not given) | – | – | – | inhibition [10]: < 10%; inhibition [16]: < 10%
31 | O=c1c2c(oc(O)c1C(c1cccc(NS(=O)(=O)c3cc(Cl)cc(Cl)c3)c1)C1CC1)CCCCCC2 (stereo not given) | > 10000 | 6.9 | > 30000 | –
32 | CCCC(c1cccc(NS(=O)(=O)c2ccc(F)cc2)c1)c1c(O)c2c(oc1=O)CCCCCC2 (stereo not given) | 6300 | 2.1 | > 30000 | –
33 | CCCC(c1cccc(NS(=O)(=O)c2ccc(Cl)cc2)c1)c1c(O)c2c(oc1=O)CCCCCC2 (stereo not given) | > 10000 | 4 | > 30000 | –
34 | CCCC(c1cccc(NS(=O)(=O)c2cccnc2)c1)c1c(O)c2c(oc1=O)CCCCCC2 (stereo not given) | > 10000 | 2.2 | > 30000 | –
35 | O=c1c2c(oc(O)c1C(c1cccc(NS(=O)(=O)c3ccc(Cl)c(Cl)c3Cl)c1)C1CC1)CCCCCC2 (stereo not given) | 4100 | 8.8 | > 30000 | –
36 | O=c1c2c(oc(O)c1C(c1cccc(NS(=O)(=O)c3cccc4ccccc34)c1)C1CC1)CCCCCC2 (stereo not given) | 3600 | 5.5 | > 30000 | –
37 | O=c1c2c(oc(O)c1[C@@H](c1cccc(NS(=O)(=O)c3cccc4cccnc34)c1)C1CC1)CCCCCC2 | 7200 | 0.9 | > 30000 | –
38 | CCC(c1cccc(NS(=O)(=O)c2ccc(Cl)cc2)c1)c1c(O)c2c(oc1=O)CCCCCC2 (stereo not given) | 4700 | 3.5 | > 30000 | –
39 | CC(C)CC(c1cccc(NS(=O)(=O)c2ccc(F)cc2)c1)c1c(O)c2c(oc1=O)CCCCCC2 (stereo not given) | > 10000 | 2.8 | > 30000 | –
40 | NC(=O)c1ccc(S(=O)(=O)Nc2cccc(C(c3c(O)c4c(oc3=O)CCCCCC4)C3CC3)c2)cc1 (stereo not given) | 5800 | 1.9 | > 30000 | –
